# Reference: ChEMBL document CHEMBL4689842, “EUbOPEN Chemogenomics Library wave 1” (2021)
# System: U2OS
# Assay: Multiplex assay against U2OS
# Format: toxicity, cell-based
# Settings: human
# Procedure, shortened: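 Values for tubulin, mitochondrial-mass and membrane-permeability phenotypes are per cents of cells with healthy nuclei. These cells were identified by CellPathfinder machine-learning gating of live cells that had been stained at seeding with Hoechst33342, BioTracker Green Microtubule Cytoskeleton Dye, MitoTracker Red and Annexin V Alexa Fluor 680 and imaged on a CQ1 microscope at 37°C and 5% CO2 after compound addition. The gating first set Hoechst high-intensity objects apart from normal cells, then split normal cells into healthy, pyknosed or fragmented nuclei, and pyknosed cells into mitotic or apoptotic.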
# [1] = 12 h, 1 µM, compound concentration 1 uM, replicate 1
# [2] = 12 h, 1 µM, compound concentration 1 uM, replicate 2
# [3] = 12 h, 10 µM, compound concentration 10 uM, replicate 1
# [4] = 12 h, 10 µM, compound concentration 10 uM, replicate 2
# [5] = 24 h, 1 µM, compound concentration 1 uM, replicate 1
# [6] = 24 h, 1 µM, compound concentration 1 uM, replicate 2
# [7] = 24 h, 10 µM, compound concentration 10 uM, replicate 1
# [8] = 24 h, 10 µM, compound concentration 10 uM, replicate 2
# [9] = 48 h, 1 µM, compound concentration 1 uM, replicate 1
# [10] = 48 h, 1 µM, compound concentration 1 uM, replicate 2
# [11] = 48 h, 10 µM, compound concentration 10 uM, replicate 1
# [12] = 48 h, 10 µM, compound concentration 10 uM, replicate 2
smiles,measurement,setting,value
COc1cc(N2CCN(C)CC2)ccc1Nc1ncc2c(n1)N(C)c1ccccc1C(=O)N2C,Population Apoptotic (%),[1],33%
same,Population Fragmented Nuclei (%),[1],12%
same,Population Healthy Nuclei (%),[1],72%
same,Population Hoechst High Intensity Objects (%),[1],6%
same,Population Membrane Permeable-Phenotype (%),[1],6%
same,Population Mitochondria Different-Phenotype (%),[1],25%
same,Population Mitotic Cells (%),[1],66%
same,Population Normal (%),[1],93%
same,Population Pyknosed Nuclei (%),[1],14%
same,Population Tubulin-Different-Phenotype (%),[1],17%
same,Total Cell Count,[1],199
same,Population Apoptotic (%),[2],40%
same,Population Fragmented Nuclei (%),[2],5%
same,Population Healthy Nuclei (%),[2],82%
same,Population Hoechst High Intensity Objects (%),[2],4%
same,Population Membrane Permeable-Phenotype (%),[2],9%
same,Population Mitochondria Different-Phenotype (%),[2],21%
same,Population Mitotic Cells (%),[2],60%
same,Population Normal (%),[2],95%
same,Population Pyknosed Nuclei (%),[2],12%
same,Population Tubulin-Different-Phenotype (%),[2],15%
same,Total Cell Count,[2],104
same,Population Apoptotic (%),[3],60%
same,Population Fragmented Nuclei (%),[3],11%
same,Population Healthy Nuclei (%),[3],66%
same,Population Hoechst High Intensity Objects (%),[3],7%
same,Population Membrane Permeable-Phenotype (%),[3],22%
same,Population Mitochondria Different-Phenotype (%),[3],96%
same,Population Mitotic Cells (%),[3],39%
same,Population Normal (%),[3],92%
same,Population Pyknosed Nuclei (%),[3],21%
same,Population Tubulin-Different-Phenotype (%),[3],99%
same,Total Cell Count,[3],177
same,Population Apoptotic (%),[4],66%
same,Population Fragmented Nuclei (%),[4],15%
same,Population Healthy Nuclei (%),[4],61%
same,Population Hoechst High Intensity Objects (%),[4],5%
same,Population Membrane Permeable-Phenotype (%),[4],21%
same,Population Mitotic Cells (%),[4],33%
same,Population Normal (%),[4],94%
same,Population Pyknosed Nuclei (%),[4],23%
same,Population Tubulin-Different-Phenotype (%),[4],100%
same,Total Cell Count,[4],42
same,Population Apoptotic (%),[5],29%
same,Population Fragmented Nuclei (%),[5],11%
same,Population Hoechst High Intensity Objects (%),[5],5%
same,Population Membrane Permeable-Phenotype (%),[5],3%
same,Population Mitochondria Different-Phenotype (%),[5],8%
same,Population Mitotic Cells (%),[5],70%
same,Population Normal (%),[5],94%
same,Population Pyknosed Nuclei (%),[5],12%
same,Population Tubulin-Different-Phenotype (%),[5],8%
same,Total Cell Count,[5],187
same,Population Apoptotic (%),[6],50%
same,Population Fragmented Nuclei (%),[6],9%
same,Population Healthy Nuclei (%),[6],75%
same,Population Hoechst High Intensity Objects (%),[6],6%
same,Population Membrane Permeable-Phenotype (%),[6],6%
same,Population Mitochondria Different-Phenotype (%),[6],12%
same,Population Mitotic Cells (%),[6],50%
same,Population Normal (%),[6],93%
same,Population Pyknosed Nuclei (%),[6],14%
same,Population Tubulin-Different-Phenotype (%),[6],6%
same,Total Cell Count,[6],101
same,Population Apoptotic (%),[7],69%
same,Population Fragmented Nuclei (%),[7],18%
same,Population Healthy Nuclei (%),[7],50%
same,Population Hoechst High Intensity Objects (%),[7],7%
same,Population Membrane Permeable-Phenotype (%),[7],19%
same,Population Mitochondria Different-Phenotype (%),[7],94%
same,Population Mitotic Cells (%),[7],30%
same,Population Normal (%),[7],92%
same,Population Pyknosed Nuclei (%),[7],30%
same,Population Tubulin-Different-Phenotype (%),[7],97%
same,Total Cell Count,[7],204
same,Population Apoptotic (%),[8],76%
same,Population Fragmented Nuclei (%),[8],11%
same,Population Healthy Nuclei (%),[8],63%
same,Population Hoechst High Intensity Objects (%),[8],8%
same,Population Membrane Permeable-Phenotype (%),[8],30%
same,Population Mitochondria Different-Phenotype (%),[8],93%
same,Population Mitotic Cells (%),[8],23%
same,Population Normal (%),[8],91%
same,Population Pyknosed Nuclei (%),[8],25%
same,Population Tubulin-Different-Phenotype (%),[8],66%
same,Total Cell Count,[8],44
same,Population Apoptotic (%),[9],42%
same,Population Fragmented Nuclei (%),[9],7%
same,Population Healthy Nuclei (%),[9],77%
same,Population Membrane Permeable-Phenotype (%),[9],4%
same,Population Mitochondria Different-Phenotype (%),[9],5%
same,Population Mitotic Cells (%),[9],57%
same,Population Pyknosed Nuclei (%),[9],14%
same,Population Tubulin-Different-Phenotype (%),[9],8%
same,Total Cell Count,[9],182
same,Population Apoptotic (%),[10],60%
same,Population Fragmented Nuclei (%),[10],5%
same,Population Healthy Nuclei (%),[10],76%
same,Population Hoechst High Intensity Objects (%),[10],3%
same,Population Membrane Permeable-Phenotype (%),[10],9%
same,Population Mitochondria Different-Phenotype (%),[10],16%
same,Population Mitotic Cells (%),[10],40%
same,Population Normal (%),[10],96%
same,Population Pyknosed Nuclei (%),[10],18%
same,Population Tubulin-Different-Phenotype (%),[10],11%
same,Total Cell Count,[10],88
same,Population Apoptotic (%),[11],84%
same,Population Fragmented Nuclei (%),[11],21%
same,Population Healthy Nuclei (%),[11],42%
same,Population Hoechst High Intensity Objects (%),[11],7%
same,Population Membrane Permeable-Phenotype (%),[11],18%
same,Population Mitotic Cells (%),[11],15%
same,Population Normal (%),[11],92%
same,Population Pyknosed Nuclei (%),[11],35%
same,Population Tubulin-Different-Phenotype (%),[11],82%
same,Total Cell Count,[11],297
same,Population Apoptotic (%),[12],63%
same,Population Fragmented Nuclei (%),[12],11%
same,Population Healthy Nuclei (%),[12],46%
same,Population Hoechst High Intensity Objects (%),[12],19%
same,Population Membrane Permeable-Phenotype (%),[12],33%
same,Population Mitochondria Different-Phenotype (%),[12],90%
same,Population Mitotic Cells (%),[12],36%
same,Population Normal (%),[12],80%
same,Population Pyknosed Nuclei (%),[12],42%
same,Population Tubulin-Different-Phenotype (%),[12],61%
same,Total Cell Count,[12],57
